# Compounds with a hit are over-represented: about 1.7% of the library has one in this group of screens.
# STEP inh – blocks human striatal-enriched tyrosine phosphatase; P54829; recombinant STEP, OMFP fluorogenic substrate, fluorescence; inhibition, % at 20 µM; hit rate 0.25% among 360,000;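 active means inhibition at 20 µM, scaled per plate between control wells, above about 37%, limit read from the data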;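 further: 0% = DMSO with enzyme and substrate and 100% = substrate only without enzyme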
#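 System: STEP (striatal-enriched tyrosine phosphatase) enzyme, cell-free; medium: Bis-Tris pH 6.0 buffer with DTT, detergent; dosing: 20 µM, 1% DMSO; times: reaction 20 min, ambient temperature; detection: fluorescence, 480/540 nm; read-out basis: normalized % inhibition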
# SUMO1-SIM PPI – SUMO1-SIM interaction modulation. SUMO1 binding to a labelled peptide, TR-FRET, 1 h. inhibition, % at 20 µM. hit rate 0.33% among 360,000. AID 602429; in the data active means inhibition above about 37%
# DNMT1 block – inhibitors of human DNMT1; inhibition (reported as % activation of signal), % at 10 µM; DNMT1 molecular beacon, Hinp1I cleavage, fluorescence; AID 588458; hit rate 0.83% among 360,000; in the data active means inhibition above about 50%
# Target sequence (P26358 504-1616 limits assumed): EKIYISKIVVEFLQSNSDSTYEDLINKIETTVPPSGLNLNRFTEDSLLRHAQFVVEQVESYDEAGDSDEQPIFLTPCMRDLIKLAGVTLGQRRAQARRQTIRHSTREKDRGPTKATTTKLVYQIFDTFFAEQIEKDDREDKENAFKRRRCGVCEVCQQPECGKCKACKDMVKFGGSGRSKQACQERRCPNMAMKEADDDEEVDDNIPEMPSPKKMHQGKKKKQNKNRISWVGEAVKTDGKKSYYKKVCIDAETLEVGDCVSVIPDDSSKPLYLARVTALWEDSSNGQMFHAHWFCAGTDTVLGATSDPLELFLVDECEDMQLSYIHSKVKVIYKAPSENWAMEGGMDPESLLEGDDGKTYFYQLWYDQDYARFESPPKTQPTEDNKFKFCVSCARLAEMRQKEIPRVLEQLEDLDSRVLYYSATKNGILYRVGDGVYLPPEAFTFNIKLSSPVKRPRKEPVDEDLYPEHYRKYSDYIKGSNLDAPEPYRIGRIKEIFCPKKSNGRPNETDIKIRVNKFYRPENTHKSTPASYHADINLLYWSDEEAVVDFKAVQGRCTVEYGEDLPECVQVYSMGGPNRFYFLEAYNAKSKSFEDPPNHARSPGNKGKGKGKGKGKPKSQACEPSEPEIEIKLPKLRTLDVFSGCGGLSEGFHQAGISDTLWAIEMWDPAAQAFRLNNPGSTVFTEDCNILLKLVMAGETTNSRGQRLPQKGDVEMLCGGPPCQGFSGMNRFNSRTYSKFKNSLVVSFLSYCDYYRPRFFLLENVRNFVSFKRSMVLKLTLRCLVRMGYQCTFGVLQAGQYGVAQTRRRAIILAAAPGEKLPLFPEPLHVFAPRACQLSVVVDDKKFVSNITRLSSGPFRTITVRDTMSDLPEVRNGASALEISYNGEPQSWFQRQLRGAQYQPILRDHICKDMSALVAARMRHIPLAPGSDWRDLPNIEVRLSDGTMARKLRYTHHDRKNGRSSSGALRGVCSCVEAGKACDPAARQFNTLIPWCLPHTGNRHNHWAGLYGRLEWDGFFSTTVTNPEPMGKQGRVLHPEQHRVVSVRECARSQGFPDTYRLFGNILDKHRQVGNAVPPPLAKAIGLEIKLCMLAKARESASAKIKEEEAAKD
# Scp1 inh – blocks human Scp-1 phosphatase activity; Q9GZU7; Recombinant Scp1, phosphopeptide, malachite green phosphate absorbance; inhibition, % at 20 µM; hit rate 0.88% among 340,000; AID 493091;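 active means inhibition above about 50% at 20 µM, limit read from the data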;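 further: plate controls were DMSO wells with enzyme for no effect and wells lacking enzyme for full effect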
#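 Assay system: SCP-1 catalytic fragment, aa 76-261 | Buffer or medium: Tris acetate buffer pH 5.5 with MgCl2 and Tween-20 | Compound: One concentration, 20 µM, with 1.0% DMSO | Also added: Phospho 17-mer peptide substrate | Signal: Absorbance at 630 nm | Incubation: 45 min enzyme reaction at room temperature | Measure: % inhibition of SCP-1 phosphate liberation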
# LMPTP inh – LMPTP (human) inhibition; recombinant LMPTP-A, OMFP fluorogenic substrate, fluorescence intensity; inhibition, % at 20 µM; hit rate 0.22% among 360,000;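 active means compounds that cut the enzyme signal by at least half of the control window in the single-dose screen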;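 further: plate controls were DMSO wells with enzyme plus substrate for no effect and substrate without enzyme for full effect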
#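 test system = LMPTP-A | amount = 0.625 nM LMPTP-A final | reagent = fluorogenic phosphatase substrate OMFP at 400 µM final | incubation = 50 min at room temperature | benchmarks = no-enzyme low control, uninhibited high control | medium = Bis-Tris pH 6.0, DTT, detergent | signal = fluorescence intensity of OMFP turnover product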
# Active calls of the source: *; x = not tested or not shown; ! = repeats disagree.
SMILES,STEP inh,SUMO1-SIM PPI,DNMT1 block,Scp1 inh,LMPTP inh
CN(C)[C@@H]1C(=O)C(C(N)=O)=C(O)[C@@]2(O)C(=O)C3=C(O)c4c(O)ccc(Cl)c4[C@@](C)(O)[C@H]3C[C@@H]12,3,-3,10,12,5
O=C1NC(=S)N(c2ccc(F)cc2)C(=O)/C1=C\c1ccoc1,42*,75*,85*,74*,46
Cc1ncoc1C(=O)NCC1=C(c2ccc3ccccc3c2)C[C@@H]2CC[C@H]1N2Cc1ccco1,-1,-1,-3,x,-1
COc1ccc(C(=O)O)cc1OC,-21,6,-5,-4,-1
O=C1C(=O)c2ccccc2-c2ccccc21,36*,32,105*,-9,51*
COC1=CC2C3Cc4ccc(OC)c(O)c4C2(CCN3C)CC1=O (stereo not given),0,-1,1,-5,0
Cc1cc(OCC(=O)N2CCCN(C)CC2)ccc1Cl,-2,0,5,-4,0
O=C1NC(=O)C(=Cc2ccc(Sc3ccccc3)o2)C(=O)N1,1,0,12,17,-1
CCOC(=O)[C@@H]1[C@H]2COc3ccc(Br)cc3[C@@H]2N2C(=O)N(c3cccc(C)c3)C(=O)[C@]12C,2,-2,-1,-10,1
O=C1NC(=O)C(=Cc2ccc(-c3ccc(F)cc3O)o2)C(=O)N1,1,6,28,95*,-1
O=c1[nH]c(=O)n(Cc2ccco2)c(O)c1/C=N/N1CCCCCC1,-2,0,10,-2,-1
COc1ccc(N2C(=O)NC(=O)/C(=C\c3ccc([N+](=O)[O-])s3)C2=O)cc1,6,21,16,3,6
CCOc1ccc(N2C(=O)/C(=C/c3ccc(C)o3)C(=O)NC2=S)cc1,3,9,50*,47,1
O=C1NC(=O)N(Cc2ccc(F)cc2)C(=O)/C1=C\c1ccc([N+](=O)[O-])s1,6,58*,49,5,27
Cc1ccc(N2C(=O)NC(=O)/C(=C\C=C\c3ccco3)C2=O)cc1,0,0,28,2,0
C=CCN1C(=O)/C(=C/c2ccc3c(c2)CCCN3CCC)C(=O)NC1=S,0,13,2,11,0
COc1cccc(N2C(=O)NC(=O)/C(=C/c3ccc([N+](=O)[O-])s3)C2=O)c1,3,47*,33,12,8
CC(CC(C)(C)N1CC1)=NO,-1,-31,2,-13,1
Clc1ccc(C2NCCc3[nH]cnc32)cc1 (stereo not given),2,41*,-4,-11,-2
COc1ccc(OC)c(N2C(=O)NC(=O)/C(=C/c3ccc([N+](=O)[O-])s3)C2=O)c1,5,47*,21,5,4
O=C(NC1CCCCC1)N1Cc2cc(N3CCOCC3)ccc2-n2nncc2C1,-2,1,2,x,0
O=C(O)c1cc[c]([Hg][Cl])cc1,-3,0,29,96*,-1
CN(C)c1ccc(CCN2CCOCC2)cc1,-1,3,1,-3,0
CCOc1ccc(N2C(=O)NC(=O)/C(=C\c3ccc(N4CCCCC4)o3)C2=O)cc1,2,-72,11,-14,14
C#C[C@@]1(O)CCC2C3CCC4=C/C(=N/OCC(=O)NC(CCC(N)=O)C(=O)O)CC[C@]4(C)C3CC[C@@]21C (stereo not given in full),0,-2,1,-7,-1
SMILES,STEP inh,SUMO1-SIM PPI,DNMT1 block,Scp1 inh,LMPTP inh
COC(=O)C1=C(c2ccccc2)C[C@@H]2CC[C@H]1N2C(=O)N1CCCC1,-2,-1,0,-6,-1
COc1ccc(CN2C(=O)NC(=O)/C(=C/c3ccc([N+](=O)[O-])s3)C2=O)cc1,9,65*,51*,14,35
CCOC(=O)c1c(-n2c(C)cc(/C=C3\C(=O)NC(=O)N(C)C3=O)c2C)sc2c1CCCC2,0,35,30,0,3
COC(=O)c1nc(-c2ccc3c(n2)C(=O)C(N)=C(OC)C3=O)c(N)c(-c2ccc(OC)c(OC)c2O)c1C,3,14,86*,-8,1
COc1ccc(N2C(=O)NC(=O)/C(=C/c3ccc([N+](=O)[O-])s3)C2=O)cc1,5,38*,29,20,14
CN(C)C(=O)OCc1n(C)cc[n+]1C,-2,11,2,-6,-1
O=C1NC(=S)NC(=O)C1=Cc1ccc2c(c1)CCN2CCCCl,60*,76*,102*,91*,77*
COc1ccc(-c2nc3ccccc3c(=O)n2-c2nccs2)cc1,-5,42*,-10,-9,-1
CCc1ccc(NC2=NCCCS2)cc1,-3,-1,1,-1,0
CCCNC(=O)N1[C@H]2CC[C@@H]1C(C(=O)OC)=C(c1ccc(OC(F)(F)F)cc1)C2,0,4,8,0,-1
O=c1[nH]c(=S)n(Cc2ccco2)c(O)c1C=NCc1cccs1,0,6,49,36,65*
O=C(O)CC1OCC=C2CN3CCC45C6=CC(=O)C(=O)C([N+](=O)[O-])=C6NC4C1C2CC35 (stereo not given),18,30,58*,21,15
NCCc1cc(O)c(O)cc1O,-2,47*,118*,-9,79*
COC(=O)C1=C(c2ccc(F)cc2F)C[C@@H]2CC[C@H]1N2C(=O)N1CCC(C)CC1,2,2,0,-9,-1
CSCCC(c1nnnn1C1CCCCC1)N1CCC2(CC1)C(=O)NCN2c1ccccc1 (stereo not given),0,6,-5,x,0
Cc1cc(/C=C2/C(=O)NC(=O)N(c3ccc(Br)cc3)C2=O)c(C)n1C,-1,-8,-4,-5,1
CN(C)[C@@H]1C(=O)C(C(N)=O)=C(O)[C@@]2(O)C(=O)C3=C(O)c4c(O)cccc4[C@@](C)(O)C3C[C@@H]12 (stereo not given in full),10,37*,84*,1,41
CN1C(=O)/C(=C/C=C/c2ccco2)C(=O)NC1=S,36,54*,94*,98*,12
Cc1cccc(OCCn2cccc2/C=C2/C(=O)NC(=O)N(Cc3ccco3)C2=O)c1,2,12,60*,10,4
